{"source": "ChEMBL document CHEMBL1629552", "about": "“In vitro and in vivo treatments of echinococcus protoscoleces and metacestodes with artemisinin and artemisinin derivatives” (Antimicrob Agents Chemother, 2008)", "key": {"Echinococcus granulosus [1]": {"system": "Echinococcus granulosus", "test": "Antimicrobial activity against Echinococcus granulosus protoscoleces assessed as reduction in protoscoleces viability at 10 uM by trypan blue exclusion assay", "type": "functional", "how_it_was_run": "(§1)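 E. granulosus protoscoleces were isolated and kept in vitro per earlier work. Compounds from 10 mM DMSO stocks were added at 4, 10 and 40 μM, with nitazoxanide as positive control and DMSO as solvent control. Viability was scored microscopically by trypan blue exclusion over days of culture. The experiment was repeated three times.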"}, "[2]": {"system": "Echinococcus multilocularis", "test": "Antimicrobial activity against Echinococcus multilocularis -infected in BALB/c mouse assessed as parasite weight at 200 mg/kg body weight intragastrically administered 8 weeks post-infecion (reference value: 5.71+/-1.79 g)", "type": "functional", "conditions": "route intragastric"}, "[3]": {"system": "Echinococcus multilocularis", "test": "Antimicrobial activity against Echinococcus multilocularis metacestode assessed as increase in alkaline phosphatase activity at 40 uM after 8 days", "type": "functional, organism-based", "how_it_was_run": "(§2)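 In vitro-cultured E. multilocularis metacestode vesicles were treated for 12 days with compounds at 40 μM (10 mM DMSO stocks). Albendazole was the positive control and matching DMSO the negative control. Culture supernatant was sampled daily and stored at −20°C, and parasite alkaline phosphatase (EmAP) activity was assayed at the time points shown.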"}, "[4]": {"system": "Echinococcus multilocularis", "test": "Antimicrobial activity against Echinococcus multilocularis metacestode assessed as increase in alkaline phosphatase activity at 40 uM"}, "Echinococcus granulosus [5]": {"system": "Echinococcus granulosus", "test": "Antimicrobial activity against Echinococcus granulosus protoscoleces assessed as reduction in protoscoleces viability at 40 uM by trypan blue exclusion assay", "type": "functional", "how_it_was_run": "as §1"}, "[6]": {"system": "Echinococcus multilocularis", "test": "Antimicrobial activity against Echinococcus multilocularis metacestode assessed as loss of multicellular structure of germinal layer by transmission electron microscopy", "type": "functional, organism-based"}, "Echinococcus granulosus [7]": {"system": "Echinococcus granulosus", "test": "Antimicrobial activity against Echinococcus granulosus protoscoleces assessed as reduction in protoscoleces viability at 40 uM upto 2 days by trypan blue exclusion assay", "type": "functional", "how_it_was_run": "as §1"}, "Mus musculus": {"species_on_record": "Mus musculus", "test": "Toxicity against Echinococcus multilocularis -infected in BALB/c mouse assessed as adverse effect", "type": "organism-based", "conditions": "in vivo"}, "Echinococcus granulosus [8]": {"system": "Echinococcus granulosus", "test": "Antimicrobial activity against Echinococcus granulosus metacestode assessed as loss of multicellular structure of germinal layer by transmission electron microscopy", "type": "functional"}, "Echinococcus granulosus [9]": {"system": "Echinococcus granulosus", "test": "Antimicrobial activity against Echinococcus granulosus protoscoleces assessed as reduction in protoscoleces viability at 40 uM after 6 days by trypan blue exclusion assay", "type": "functional", "how_it_was_run": "as §1"}, "[10]": {"system": "Echinococcus multilocularis", "test": "Antimicrobial activity against Echinococcus multilocularis metacestode assessed as increase in alkaline phosphatase activity at 40 uM within 4 days", "type": "functional, organism-based", "how_it_was_run": "as §2"}}, "note": "Activity calls are given as the source filed them. The calls are words filed in the database; no cut-off is given here."}
{"smiles": "CC(=O)Oc1ccccc1C(=O)Nc1ncc([N+](=O)[O-])s1", "values": [{"measurement": "Activity", "setting": "Echinococcus granulosus [1]", "result": "Active"}]}
{"smiles": "CCCSc1ccc2[nH]c(NC(=O)OC)nc2c1", "note": "[ALBENDAZOLE]", "values": [{"measurement": "Activity", "setting": "[2]", "result": 2.96, "unit": "g"}]}
{"smiles": "C[C@H]1[C@@H](O)O[C@@H]2O[C@@]3(C)CC[C@H]4[C@H](C)CC[C@@H]1[C@@]24OO3", "note": "[ARTENIMOL]", "values": [{"measurement": "Activity", "setting": "[3]", "result": "Active"}, {"measurement": "Activity", "setting": "[4]", "result": "inactive"}, {"measurement": "Activity", "setting": "Echinococcus granulosus [5]", "result": "Active"}, {"measurement": "Activity", "setting": "[6]", "result": "Active"}, {"measurement": "Activity", "setting": "Echinococcus granulosus [7]", "result": "inactive"}, {"measurement": "Activity", "setting": "Echinococcus granulosus [1]", "result": "inactive"}, {"measurement": "Activity", "setting": "Mus musculus", "result": "Non-toxic"}, {"measurement": "Activity", "setting": "Echinococcus granulosus [8]", "result": "Active"}, {"measurement": "Activity", "setting": "Echinococcus granulosus [9]", "result": 90, "unit": "%"}, {"measurement": "Activity", "setting": "[2]", "result": 4.11, "unit": "g"}]}
{"smiles": "C[C@H]1[C@H](OC(=O)CCC(=O)O)O[C@@H]2O[C@@]3(C)CC[C@H]4[C@H](C)CC[C@@H]1[C@@]24OO3", "note": "[ARTESUNATE]", "values": [{"measurement": "Activity", "setting": "[4]", "result": "inactive"}, {"measurement": "Activity", "setting": "[10]", "result": "Active"}, {"measurement": "Activity", "setting": "Echinococcus granulosus [5]", "result": "Active"}, {"measurement": "Activity", "setting": "[6]", "result": "Active"}, {"measurement": "Activity", "setting": "Echinococcus granulosus [1]", "result": "inactive"}, {"measurement": "Activity", "setting": "Mus musculus", "result": "Non-toxic"}, {"measurement": "Activity", "setting": "Echinococcus granulosus [8]", "result": "Active"}, {"measurement": "Activity", "setting": "[2]", "result": 4.6, "unit": "g"}]}
{"smiles": "C[C@@H]1CC[C@H]2[C@@H](C)C(=O)O[C@@H]3O[C@@]4(C)CC[C@@H]1[C@]32OO4", "values": [{"measurement": "Activity", "setting": "[4]", "result": "inactive"}, {"measurement": "Activity", "setting": "[10]", "result": "inactive"}, {"measurement": "Activity", "setting": "Echinococcus granulosus [5]", "result": "inactive"}]}
{"smiles": "CO[C@H]1O[C@@H]2O[C@@]3(C)CC[C@H]4[C@H](C)CC[C@@H]([C@H]1C)[C@@]24OO3", "values": [{"measurement": "Activity", "setting": "[4]", "result": "inactive"}, {"measurement": "Activity", "setting": "[10]", "result": "inactive"}, {"measurement": "Activity", "setting": "Echinococcus granulosus [5]", "result": "inactive"}]}
